Measurements taken from ChEMBL document CHEMBL1122951, “Synthesis of new polyoxin derivatives and their activity against chitin synthase from Candida albicans” (J Med Chem, 1985).

What was measured:
[1] = target: Chitin synthase 1 (Candida albicans) (UniProt P23316); assay: Inhibitory activity against chitin synthase from Candida albicans at a concentration 100 uM
In short: (§1)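 Membrane preparation from C. albicans grown in liquid shake culture in Sabouraud broth, pH 6.5, washed in 0.2 M Tris-HCl pH 7.5 and broken with glass beads. Chitin synthase trypsin-activated just before assay. Substrate UDP-GlcNAc 0.5 mM. Percent inhibition at the stated inhibitor concentration, mean of triplicate assays.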

[2] = target: Chitin synthase 1 (Candida albicans) (UniProt P23316); assay: Inhibitory activity against chitin synthase from Candida albicans at a concentration 25 uM; in short: as §1
[3] = target: Chitin synthase 1 (Candida albicans) (UniProt P23316); assay: Inhibitory activity against chitin synthase from Candida albicans at a concentration 5 uM; in short: as §1

Chain of Chitin synthase 1 (Candida albicans) (P23316 whole entry, looked up): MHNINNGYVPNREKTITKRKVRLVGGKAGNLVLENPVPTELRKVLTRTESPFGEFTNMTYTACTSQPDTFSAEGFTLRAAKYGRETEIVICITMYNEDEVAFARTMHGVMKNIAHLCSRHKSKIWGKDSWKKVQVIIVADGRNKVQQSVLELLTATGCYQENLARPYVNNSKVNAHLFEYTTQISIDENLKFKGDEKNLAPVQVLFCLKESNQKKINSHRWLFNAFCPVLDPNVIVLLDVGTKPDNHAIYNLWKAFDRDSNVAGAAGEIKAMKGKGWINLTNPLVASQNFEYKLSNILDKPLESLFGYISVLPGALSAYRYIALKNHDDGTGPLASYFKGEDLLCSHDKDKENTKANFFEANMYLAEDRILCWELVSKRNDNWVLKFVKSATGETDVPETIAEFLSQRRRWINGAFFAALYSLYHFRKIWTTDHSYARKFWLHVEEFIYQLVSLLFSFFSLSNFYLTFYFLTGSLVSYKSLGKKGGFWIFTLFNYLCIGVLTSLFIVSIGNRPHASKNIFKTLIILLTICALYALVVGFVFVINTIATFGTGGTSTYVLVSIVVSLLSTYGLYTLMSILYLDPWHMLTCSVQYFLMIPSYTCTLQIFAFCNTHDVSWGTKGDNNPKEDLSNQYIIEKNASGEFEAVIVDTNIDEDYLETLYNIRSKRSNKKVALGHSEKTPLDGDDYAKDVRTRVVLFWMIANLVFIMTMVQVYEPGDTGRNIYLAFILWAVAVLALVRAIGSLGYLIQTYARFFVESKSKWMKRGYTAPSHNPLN

Structure (SMILES) | inhibition [1] | inhibition [2] | inhibition [3]
NC(=O)NCCC[C@@H](N)C(=O)N[C@@H](C(=O)O)[C@H]1O[C@@H](n2ccc(=O)[nH]c2=O)[C@H](O)[C@@H]1O | 80% | 37% | 0%
C[C@H](N)C(=O)N[C@@H](C(=O)O)[C@H]1O[C@@H](n2ccc(=O)[nH]c2=O)[C@H](O)[C@@H]1O | 45% | 20% | 0%
N[C@@H](C(=O)N[C@@H](C(=O)O)[C@H]1O[C@@H](n2ccc(=O)[nH]c2=O)[C@H](O)[C@@H]1O)[C@H](O)Cc1ccc(O)cc1 | 100% | 96% | 79%
C[C@H](N)C(=O)N(C)[C@@H](C(=O)O)[C@H]1O[C@@H](n2ccc(=O)[nH]c2=O)[C@H](O)[C@@H]1O | 0% | 0% | 0%
C[C@@H](N)CNC(C(=O)O)C1OC(n2ccc(=O)[nH]c2=O)C(O)C1O (some centres undefined) | 2% | 0% | 0%
NC(=O)NCCC[C@@H](N)C(=O)N[C@H](C(=O)O)[C@H]1O[C@@H](n2ccc(=O)[nH]c2=O)[C@H](O)[C@@H]1O | 0% | 0% | 0%
C[C@@H](O)[C@H](N)C(=O)N[C@@H](C(=O)O)[C@H]1O[C@@H](n2ccc(=O)[nH]c2=O)[C@H](O)[C@@H]1O | 53% | 26% | 8%
C[C@@H](N)C(=O)N[C@@H](C(=O)O)[C@H]1O[C@@H](n2ccc(=O)[nH]c2=O)[C@H](O)[C@@H]1O | 0% | 0% | 0%
